Data as given in ChEMBL document CHEMBL5303300, “EUbOPEN Chemogenomics Library - Multiplex” (2023).
Several values for one entry are separate records, joined by “and”; a condition that tells them apart may be missing. Identical values can stand only once.

System: Fibroblast
Experiment: Multiplex assay against human fibroblast
Type: toxicity, cell-based
Conditions: number of replicates 2
Summary of the method: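 On a CQ1 microscope at 37°C and 5% CO2, live cells were imaged after compound addition. They had been stained at seeding with Hoechst33342, BioTracker Green Microtubule Cytoskeleton Dye, MitoTracker Red and Annexin V Alexa Fluor 680. CellPathfinder machine-learning gating assigned cells to Hoechst high-intensity objects or normal cells, normal cells to healthy, pyknosed or fragmented nuclei, and pyknosed cells to mitotic or apoptotic. Tubulin, mitochondrial-mass and membrane-permeability phenotypes are per cents of healthy-nucleus cells.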

[1] = 12 h, 1 µM, compound concentration 1 uM
[2] = 12 h, 10 µM, compound concentration 10 uM
[3] = 24 h, 1 µM, compound concentration 1 uM
[4] = 24 h, 10 µM, compound concentration 10 uM
[5] = 48 h, 1 µM, compound concentration 1 uM
[6] = 48 h, 10 µM, compound concentration 10 uM

COc1ccc(F)c(F)c1C(=O)c1cnc(NC2CCN(S(C)(=O)=O)CC2)nc1N [RG-547]
Population Apoptotic (%) [1]: 48% and 56% | Population Fragmented Nuclei (%) [1]: 5% and 8% | Population Healthy Nuclei (%) [1]: 78% and 70% | Population Hoechst High Intensity Objects (%) [1]: 0% | Population Membrane Permeable-Phenotype (%) [1]: 2% and 5% | Population Mitochondria Different-Phenotype (%) [1]: 0% | Population Mitotic Cells (%) [1]: 51% and 43% | Population Normal (%) [1]: 100% | Population Pyknosed Nuclei (%) [1]: 15% and 20% | Population Tubulin-Different-Phenotype (%) [1]: 2% and 9% | Total Cell Count [1]: 173 and 188 | Population Apoptotic (%) [2]: 50% and 56% | Population Fragmented Nuclei (%) [2]: 13% and 12% | Population Healthy Nuclei (%) [2]: 73% and 72% | Population Hoechst High Intensity Objects (%) [2]: 0% | Population Membrane Permeable-Phenotype (%) [2]: 7% and 5% | Population Mitochondria Different-Phenotype (%) [2]: 3% and 2% | Population Mitotic Cells (%) [2]: 50% and 43% | Population Normal (%) [2]: 99% and 100% | Population Pyknosed Nuclei (%) [2]: 13% and 15% | Population Tubulin-Different-Phenotype (%) [2]: 30% and 17% | Total Cell Count [2]: 192 and 209 | Population Apoptotic (%) [3]: 57% and 67% | Population Fragmented Nuclei (%) [3]: 9% and 10% | Population Healthy Nuclei (%) [3]: 77% and 69% | Population Hoechst High Intensity Objects (%) [3]: 0% | Population Membrane Permeable-Phenotype (%) [3]: 4% and 5% | Population Mitochondria Different-Phenotype (%) [3]: 1% and 0% | Population Mitotic Cells (%) [3]: 42% and 32% | Population Normal (%) [3]: 100% | Population Pyknosed Nuclei (%) [3]: 13% and 20% | Population Tubulin-Different-Phenotype (%) [3]: 7% | Total Cell Count [3]: 196 and 184 | Population Apoptotic (%) [4]: 61% and 75% | Population Fragmented Nuclei (%) [4]: 9% and 11% | Population Healthy Nuclei (%) [4]: 72% and 74% | Population Hoechst High Intensity Objects (%) [4]: 0% | Population Membrane Permeable-Phenotype (%) [4]: 7% and 5% | Population Mitochondria Different-Phenotype (%) [4]: 6% and 4% | Population Mitotic Cells (%) [4]: 38% and 25% | Population Normal (%) [4]: 100% | Population Pyknosed Nuclei (%) [4]: 18% and 13% | Population Tubulin-Different-Phenotype (%) [4]: 35% and 26% | Total Cell Count [4]: 194 and 201 | Population Apoptotic (%) [5]: 44% and 71% | Population Fragmented Nuclei (%) [5]: 20% and 11% | Population Healthy Nuclei (%) [5]: 44% and 70% | Population Hoechst High Intensity Objects (%) [5]: 3% and 0% | Population Mitochondria Different-Phenotype (%) [5]: 9% and 0% | Population Mitotic Cells (%) [5]: 55% and 28% | Population Normal (%) [5]: 96% and 100% | Population Pyknosed Nuclei (%) [5]: 36% and 17% | Population Apoptotic (%) [6]: 84% and 68% | Population Fragmented Nuclei (%) [6]: 8% and 11% | Population Healthy Nuclei (%) [6]: 62% | Population Hoechst High Intensity Objects (%) [6]: 0% | Population Membrane Permeable-Phenotype (%) [6]: 17% and 18% | Population Mitochondria Different-Phenotype (%) [6]: 2% and 6% | Population Mitotic Cells (%) [6]: 15% and 31% | Population Normal (%) [6]: 100% | Population Pyknosed Nuclei (%) [6]: 28% and 25% | Population Tubulin-Different-Phenotype (%) [6]: 43% and 38% | Total Cell Count [6]: 179 and 184

CN1CCc2cc(Nc3ncc(C(F)(F)F)c(NCc4cc[nH]n4)n3)ccc2C1
Population Apoptotic (%) [1]: 63% and 62% | Population Fragmented Nuclei (%) [1]: 7% and 19% | Population Healthy Nuclei (%) [1]: 63% and 58% | Population Hoechst High Intensity Objects (%) [1]: 0% | Population Membrane Permeable-Phenotype (%) [1]: 3% and 6% | Population Mitochondria Different-Phenotype (%) [1]: 0% and 1% | Population Mitotic Cells (%) [1]: 36% and 37% | Population Normal (%) [1]: 100% | Population Pyknosed Nuclei (%) [1]: 28% and 22% | Population Tubulin-Different-Phenotype (%) [1]: 1% and 4% | Total Cell Count [1]: 133 and 168 | Population Apoptotic (%) [2]: 70% and 60% | Population Fragmented Nuclei (%) [2]: 19% and 24% | Population Healthy Nuclei (%) [2]: 60% and 63% | Population Hoechst High Intensity Objects (%) [2]: 0% | Population Membrane Permeable-Phenotype (%) [2]: 9% and 11% | Population Mitochondria Different-Phenotype (%) [2]: 1% | Population Mitotic Cells (%) [2]: 29% and 40% | Population Normal (%) [2]: 100% | Population Pyknosed Nuclei (%) [2]: 20% and 11% | Population Tubulin-Different-Phenotype (%) [2]: 16% and 18% | Total Cell Count [2]: 180 and 262 | Population Apoptotic (%) [3]: 84% and 80% | Population Fragmented Nuclei (%) [3]: 15% | Population Healthy Nuclei (%) [3]: 40% and 50% | Population Hoechst High Intensity Objects (%) [3]: 0% | Population Membrane Permeable-Phenotype (%) [3]: 3% and 12% | Population Mitochondria Different-Phenotype (%) [3]: 0% | Population Mitotic Cells (%) [3]: 15% and 20% | Population Normal (%) [3]: 100% and 99% | Population Pyknosed Nuclei (%) [3]: 43% and 34% | Population Tubulin-Different-Phenotype (%) [3]: 3% | Total Cell Count [3]: 133 and 161 | Population Apoptotic (%) [4]: 61% and 84% | Population Fragmented Nuclei (%) [4]: 26% and 20% | Population Healthy Nuclei (%) [4]: 56% and 61% | Population Hoechst High Intensity Objects (%) [4]: 0% | Population Membrane Permeable-Phenotype (%) [4]: 9% and 12% | Population Mitochondria Different-Phenotype (%) [4]: 3% and 1% | Population Mitotic Cells (%) [4]: 38% and 15% | Population Normal (%) [4]: 100% and 99% | Population Pyknosed Nuclei (%) [4]: 16% and 17% | Population Tubulin-Different-Phenotype (%) [4]: 17% and 19% | Total Cell Count [4]: 185 and 253 | Population Apoptotic (%) [5]: 88% and 72% | Population Fragmented Nuclei (%) [5]: 24% and 15% | Population Healthy Nuclei (%) [5]: 40% and 67% | Population Hoechst High Intensity Objects (%) [5]: 0% | Population Membrane Permeable-Phenotype (%) [5]: 8% and 14% | Population Mitochondria Different-Phenotype (%) [5]: 0% | Population Mitotic Cells (%) [5]: 11% and 27% | Population Normal (%) [5]: 100% and 99% | Population Pyknosed Nuclei (%) [5]: 35% and 16% | Population Tubulin-Different-Phenotype (%) [5]: 10% and 12% | Total Cell Count [5]: 122 and 133 | Population Apoptotic (%) [6]: 65% and 59% | Population Fragmented Nuclei (%) [6]: 26% and 22% | Population Healthy Nuclei (%) [6]: 51% and 57% | Population Hoechst High Intensity Objects (%) [6]: 0% | Population Membrane Permeable-Phenotype (%) [6]: 5% and 9% | Population Mitochondria Different-Phenotype (%) [6]: 1% and 0% | Population Mitotic Cells (%) [6]: 34% and 40% | Population Normal (%) [6]: 100% | Population Pyknosed Nuclei (%) [6]: 22% and 19% | Population Tubulin-Different-Phenotype (%) [6]: 14% and 19% | Total Cell Count [6]: 184 and 251
